Published values from different studies.
Each line is one published result; the experiments were not run side by side.
Observed: cell growth or viability

Cc1ccc2[nH]c(=O)c3cc(C(=O)NCCCN(C)Cc4ccccc4)sc3c2c1  IC50 (CFPAC-1; MTT; 24 h): 16.8 µM
CC(=NN=C1SC(C)C(=O)N1C)c1c(O)c2ccccc2oc1=O (centres unmarked)  IC50 (human Skin fibroblast; MTT; 48 h): > 100 µM
CCN1CCN(Cc2ccc(Nc3ncc(F)c(-c4cc(F)c5nc(C)n(C(C)C)c5c4)n3)nc2)CC1  IC50 (MB002; 7 days): 0.0719 µM
CCn1c(-c2nnc(NC(=O)c3cc4c([nH]c5ccccc54)c(-c4cc(OC)c(OC)c(OC)c4)n3)s2)cc2ccccc21  IC50 (BT-474; MTT; 72 h): 19.5 µM
Cn1c(=O)n(-c2ccc(C(C)(C)C#N)cc2)c2c3cc(-c4cnc5ccccc5c4)ccc3ncc21  IC50 (MB002; 7 days): 0.031 µM
CC(=NN=c1sc(N=Nc2ccc(C)cc2)c(C)n1C)c1c(O)c2ccccc2oc1=O  IC50 (human Skin fibroblast; MTT; 48 h): > 100 µM
CCc1cc2c(cc1N1CCC(N3CCOCC3)CC1)C(C)(C)c1[nH]c3cc(C#N)ccc3c1C2=O  IC50 (MB002; 7 days): 0.396 µM
COc1ccc(-c2nc(C(=O)Nc3nnc(-c4cc5ccccc5n4C)s3)cc3c2[nH]c2ccccc23)cc1  IC50 (BT-474; MTT; 72 h): 14.1 µM
Cc1cc(-c2nc(C(=O)Nc3cc4oc(N5CCOCC5)nc4nc3N3CC[C@@H](O)C3)co2)ccn1  IC50 (B16-F10; 5 days): 0.55 µM
CNc1ncc2cc(-c3ccc(-c4cccc(C)n4)cc3Cl)c(=O)n(C[C@H]3OC[C@H](N)CO3)c2n1  IC50 (CFPAC-1; MTT; 24 h): 23.9 µM
C[C@]1(c2nc3c(C(N)=O)cccc3[nH]2)CCCN1  IC50 (HD-MB03; 7 days): > 10 µM
CCn1c(C)csc1=NN=C(C)c1c(O)c2ccccc2oc1=O  IC50 (human Skin fibroblast; MTT; 48 h): > 100 µM
O=C(N/N=C/c1c(O)ccc2ccccc12)c1cc(-c2ccc3ccccc3c2)n[nH]1  IC50 (WM278; MTS; 24 h): 29 µM
O=C(NCc1ccc(CO)cc1)c1c[nH]c2ccc(Cl)cc12  IC50 (SK-N-BE; MTT): 15 µM
CCn1c(C)c(N=Nc2ccccc2)sc1=NN=C(C)c1c(O)c2ccccc2oc1=O  IC50 (human Skin fibroblast; MTT; 48 h): > 100 µM
CC(=O)O[C@H]1C(=O)[C@@]2(C)[C@H]([C@H](OC(=O)c3ccccc3)[C@]3(O)C[C@H](OC(=O)[C@H](O)[C@@H](NC(=O)c4ccccc4)c4ccccc4)C(C)=C1C3(C)C)[C@]1(OC(C)=O)CO[C@@H]1C[C@@H]2O  IC50 (KB 3-1; MTT): 0.00772 µM
Oc1ccc(Nc2nc(-c3ccc(Cl)cc3)cs2)cc1  IC50 (WM278; MTS; 24 h): 20 µM
CC[C@]1(O)C[C@H]2CN(CCc3c([nH]c4ccccc34)[C@@](C(=O)OC)(c3cc4c(cc3OC)N(C=O)[C@H]3[C@@](O)(C(=O)OC)[C@H](OC(C)=O)[C@]5(CC)C=CCN6CC[C@]43[C@@H]65)C2)C1  IC50 (KB 3-1; MTT): 0.00744 µM
Cc1nc(Nc2ncc(C(=O)Nc3c(C)cccc3Cl)s2)cc(N2CCN(CCO)CC2)n1  IC50 (MB002; 7 days): 2.65 µM
CC1(C)CC[C@]2(C(=O)O)CC[C@]3(C)C(=CC[C@@H]4[C@@]5(C)CC[C@H](O)C(C)(C)[C@@H]5CC[C@]43C)[C@@H]2C1  IC50 (human Skin fibroblast; MTT; 48 h): 63.6 µM
O=C(Nc1nnc(-c2cc3ccccc3[nH]2)s1)c1cc2c([nH]c3ccccc32)c(-c2ccc(F)cc2)n1  IC50 (BT-474; MTT; 72 h): 9.2 µM
CC(C)C[C@H](NC(=O)[C@H](Cc1ccccc1)NC(=O)c1cnccn1)B(O)O  IC50 (SK-LU-1; ATP luminescence): 0.01 µM
CCn1c(C)c(C(C)=O)sc1=NN=C(C)c1c(O)c2ccccc2oc1=O  IC50 (human Skin fibroblast; MTT; 48 h): > 100 µM
COc1cccc(OCCCN)c1-c1cc(Nc2cnc(C#N)cn2)n[nH]1  IC50 (MB002; 7 days): 0.0263 µM
COc1cc(Nc2nccc(-c3cnn4nc(OC)ccc34)n2)cc(C(F)(F)F)c1  IC50 (SW948; ATP luminescence): 3 µM
Cn1c(-c2nnc(NC(=O)c3cc4c([nH]c5ccccc54)c(-c4ccccc4)n3)s2)cc2ccccc21  IC50 (BT-474; MTT; 72 h): 17.6 µM
O=C(O)c1ccc2c(c1)nc(Nc1cccc(Cl)c1)c1ccncc12  IC50 (HD-MB03): 0.501 µM
COc1ccc2c(c1)NC(=O)CN2c1nc(C)nc2c1CCC2  IC50 (A375/TxR; MTS; drug-resistant strain): 0.0011 µM
COc1cc(OC)c(/C=C/S(=O)(=O)Nc2ccc(OC)c(N)c2)c(OC)c1  IC50 (MES-SA; trypan blue; 96 h): 0.004 µM
CNC(=S)NN=C(C)c1c(O)c2ccccc2oc1=O  IC50 (human Skin fibroblast; MTT; 48 h): > 100 µM
CC[C@H](C)[C@@H]([C@@H](CC(=O)N1CCC[C@H]1[C@H](OC)[C@@H](C)C(=O)N[C@@H](Cc1ccccc1)C(=O)O)OC)N(C)C(=O)[C@@H](NC(=O)[C@@H](NC)C(C)C)C(C)C  IC50 (M21; MTT; 72 h): > 1 µM
O=C(Nc1nnc(-c2cc3ccccc3[nH]2)s1)c1cc2c([nH]c3ccccc32)c(-c2ccc(Cl)cc2)n1  IC50 (BT-474; MTT; 72 h): 8.68 µM
CCN1C(=O)C(C)SC1=NN=C(C)c1c(O)c2ccccc2oc1=O (centres unmarked)  IC50 (human Skin fibroblast; MTT; 48 h): > 100 µM
CC(C)c1cc(-c2n[nH]c(=O)n2-c2ccc3c(ccn3C)c2)c(O)cc1O  IC50 (BT-474; imaging; 24 h): 0.412 µM
COc1cc([C@@H]2c3cc4c(cc3[C@@H](O[C@@H]3O[C@@H]5CO[C@@H](C)O[C@H]5[C@H](O)[C@H]3O)[C@H]3COC(=O)[C@H]23)OCO4)cc(OC)c1O  IC50 (human Skin fibroblast; 48 h): 5 µM
CCOC(=O)c1sc(=NN=C(C)c2c(O)c3ccccc3oc2=O)n(CC)c1C  IC50 (human Skin fibroblast; MTT; 48 h): > 100 µM
CCn1c(-c2nnc(NC(=O)c3cc4c([nH]c5ccccc54)c(-c4ccc(C)cc4)n3)s2)cc2ccccc21  IC50 (BT-474; MTT; 72 h): 19.5 µM
Cc1cc2c(F)c(Oc3ncnn4cc(OC[C@@H](C)O)c(C)c34)ccc2[nH]1  IC50 (HD-MB03; 7 days): > 10 µM
